Published values gathered from unrelated publications.
Protocols differ between the studies behind these lines.
Organism: Plasmodium falciparum
Read-out: parasite growth

CCCNCC(O)COc1ccccc1C(=O)CCc1ccccc1 (centres unmarked) — EC50 (SYBR Green; 3D7; blood stage): 2690 nM
CCn1cc(C(=O)N2CCOCC2)c(=O)c2cc(F)c(N3CCC(C)CC3)cc21 — EC50 (3D7; 72 h; blood stage): > 10000 nM
C[C@H]1[C@@H](O)O[C@@H]2O[C@@]3(C)CC[C@H]4[C@H](C)CC[C@@H]1[C@@]24OO3 — EC50 (NF54; 48 h; gametocyte): 11.5 nM
Cc1nnc(Nc2ccnc3cc(-c4ccc(S(=O)(=O)N5CCN(C)CC5)cc4)ccc23)nc1C — EC50 (D6; drug-resistant strain, blood stage): 160 nM
CCn1cc(-c2nc(C)no2)c(=O)c2cc(F)c(N3CCC(C(C)C)CC3)cc21 — EC50 (3D7; 72 h; blood stage): 41 nM
CC/N=C(\c1ccc(OC)c(OC)c1)N1CCCc2cc(C3=NNC(=O)SC3C)ccc21 (centres unmarked) — EC50 (3D7; 72 h; blood stage): 1790 nM
CN1CCN(S(=O)(=O)c2ccc(-c3ccc4c(Nc5cnc(C#N)cn5)ccnc4c3)cc2)CC1 — EC50 (D6; drug-resistant strain, blood stage): 120 nM
COc1ccc(OCCCO)cc1-c1cn2cc(-c3nnc(NCCCCc4ccccc4)o3)ccc2n1 — EC50 (3D7; 72 h; blood stage): 2980 nM
CN1CCN(S(=O)(=O)c2cccc(-c3ccc4c(Nc5ccc(OCc6cccc(F)c6)c(Cl)c5)ccnc4c3)c2)CC1 — EC50 (D6; drug-resistant strain, blood stage): 10 nM
CCn1cc(-c2nc(C)no2)c(=O)c2cc(F)c(N3CCCC(C)C3)cc21 (centres unmarked) — EC50 (3D7; 72 h; blood stage): 114 nM
COc1cc(OC)c(CCNC(=O)c2cn3cc(-c4cc(OCC(=O)O)ccc4OC)nc3s2)c(OC)c1 — EC50 (3D7; 72 h; blood stage): 2230 nM
Cc1cc(Nc2ccnc3cc(-c4ccc(S(=O)(=O)N5CCN(C)CC5)cc4)ccc23)sn1 — EC50 (D6; drug-resistant strain, blood stage): 110 nM
CNS(=O)(=O)c1ccccc1Nc1nc(Nc2cc(OC)c(OC)cc2C)ncc1Br — EC50 (3D7; 72 h; blood stage): 153 nM
CCn1cc(-c2nc(C)no2)c(=O)c2cc(F)c(N3CCC(c4ccccc4)CC3)cc21 — EC50 (3D7; 72 h; blood stage): 30 nM
CN1CCN(S(=O)(=O)c2ccc(-c3ccc4c(Nc5cccc(Cl)c5)ccnc4c3)cc2)CC1 — EC50 (D6; drug-resistant strain, blood stage): 200 nM
CCn1cc(-c2nc(C)no2)c(=O)c2cc(F)c(N3CCCCCC3)cc21 — EC50 (3D7; 72 h; blood stage): 35 nM
COc1ccc(Nc2ccnc3cc(-c4cnc(N5CCN(C)CC5)nc4)ccc23)cc1Cl — EC50 (D6; drug-resistant strain, blood stage): 35 nM
COc1ccc(NC(=O)N2CCCCN3[C@H](CN(C)C)[C@H](c4ccc(C#Cc5ccccc5)cc4)[C@@H]3C2)cc1 — EC50 (DD2; blood stage): 13 nM
CCn1cc(-c2cccnc2)c(=O)c2cc(F)c(N3CCC(C)CC3)cc21 — EC50 (3D7; 72 h; blood stage): > 10000 nM
CN1CCC(c2cc(-c3ccncc3)c(-c3ccc(F)cc3)[nH]2)CC1 — EC50 (SYBR Green; A10; 3D7; 72 h; blood stage): 90 nM
